# Measurements pooled from the literature.
# Each line is one published result; the experiments were not run side by side.
# Target: Homeodomain-interacting protein kinase 3 (HIPK3, Homo sapiens, UniProt Q9H422)
Compound,observed,method,concentration,remaining binding
C[C@@H](c1ccc(-n2cnc3c(N)ncnc32)cc1)N1CCc2nn(C)c(Cc3ccccc3)c2C1=O,binding,competition with immobilised ligand,0.1 µM,64%
O=C1NC(c2ccccn2)Sc2ccccc21 (stereo not shown),cell-free assay,competition with immobilised ligand,1 µM,86%
N[C@@H]1CCN(c2nccc(-c3cnn4ncccc34)n2)C1,binding,,1 µM,83%
Nc1ncc2c(n1)-c1c([nH]c3ccc(C#CC4CC4)cc13)CCCC2,binding,competition with immobilised ligand,1 µM,78%
CNC(=O)[C@@H]1CC[C@@H](n2c(-c3ccc4cnccc4c3)nc3ccc(C(=O)NCc4cccc(C(N)=O)c4)cc32)C1,binding,competition with immobilised ligand,1 µM,100%
O=C(NCCCN1CCOCC1)c1ccc(Nc2ncc(Cl)c(-c3ccc(Cl)s3)n2)cc1,binding,competition with immobilised ligand,1 µM,15%
CCS(=O)(=O)c1cc2cc(C[C@@](O)(CC(C)(C)c3ccc(F)cc3C(N)=O)C(F)(F)F)[nH]c2cn1,cell-free assay,competition with immobilised ligand,1 µM,65%
O=C(Nc1c[nH]nc1C(=O)NC1CCNCC1)c1cc(F)cc(F)c1,binding,competition with immobilised ligand,1 µM,41%
O=C(NCCCN1CCOCC1)c1ccc(Nc2nccc(-c3cc4ccccc4s3)n2)cc1,binding,competition with immobilised ligand,1 µM,39%
COc1ncc2cc3ccccc3nc2c1C#N,cell-free assay,competition with immobilised ligand,5 µM,100%
O=C(N[C@H]1CCCCC/C=C\C2C[C@@]2(C(=O)O)NC(=O)[C@@H]2C[C@@H](Oc3ccncc3)CN2C1=O)OC1CCCC1 (stereo partly shown),binding,competition with immobilised ligand,1 µM,100%
Cc1cnc(Nc2ccc(C(=O)N3CCC(N4CCCC4)CC3)cc2)nc1-c1cc2ccccc2s1,binding,competition with immobilised ligand,1 µM,3.1%
CN(C)c1nccc(-c2cnn3ncccc23)n1,binding,,1 µM,51%
CC(=O)N1CCC(c2ccc(C(=O)NC3=NCCN3)cc2C(F)(F)F)CC1,cell-free assay,competition with immobilised ligand,1 µM,72%
CN(CCCC(F)(F)F)c1nccc(-c2cnn3ncccc23)n1,binding,,1 µM,88%
CCC(=O)N[C@H]1CC[C@@H](C(=O)N(C)c2ccc(-c3nc4ccccc4o3)cc2)C1,cell-free assay,competition with immobilised ligand,1 µM,74%
C[C@H]1CCN(c2nccc(-c3cnn4ncccc34)n2)C1,binding,,1 µM,61%
Cn1nc(C(F)(F)F)cc1-c1cnc(N2CCc3cc(S(=O)(=O)Nc4c(F)cc(Cl)cc4F)cc(N4CCCC4=O)c32)nc1,cell-free assay,competition with immobilised ligand,1 µM,85%
CN(c1nccc(-c2cnn3ncccc23)n1)C1CC1,binding,,1 µM,100%
COc1cnc(Nc2cccc(S(N)(=O)=O)c2)nc1N1CCN(c2ccccc2)C(=O)C1,binding,competition with immobilised ligand,1 µM,82%
CN(C)c1nccc(-c2cnc3ncccn23)n1,binding,,1 µM,46%
CCN1CCN(Cc2ccc(C(=O)Nc3ccc(C)c(Oc4ccc5c(c4)CC(=O)N5)c3)cc2C(F)(F)F)CC1,binding,competition with immobilised ligand,1 µM,100%
